NR2E3 ag-1: activates human photoreceptor nuclear receptor NR2E3. GST-NR2E3/biotin-RetCOR TR-FRET, 1536-well. actives 0.12% (n = 320,000). inhibition of corepressor binding, % at 4.78 µM. Q9Y5X4;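 active = percent inhibition above the cutoff of mean plus 3 SD of all tested compounds, set per screening campaign, cut at about 20% in these data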
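Test system: GST-NR2E3 and biotin-RetCOR proteins | Quantity: 1.35 nM GST-tagged NR2E3 final | Medium: Tris pH 7.5 | Also added: 7 nM biotin-RetCOR | Dosing: Compound at 4.8 µM, single dose | Timing: 5 h at 4 °C | Detection: Time-resolved FRET | Read-out basis: Percent inhibition | Benchmarks: Biotin wells as high control, 0.6% DMSO wells as low control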
Rev-erbA mod: modulates human Rev-erb alpha binding to DNA. actives 0.79% (n = 370,000). Rev-erbα–FITC-DNA binding, fluorescence polarization, 90 min. activity, % at 10 µM. P20393;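 active = activity above about 14%, limit read from the data; passing the limit was not always enough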
Target sequence (P20393 whole entry, looked up): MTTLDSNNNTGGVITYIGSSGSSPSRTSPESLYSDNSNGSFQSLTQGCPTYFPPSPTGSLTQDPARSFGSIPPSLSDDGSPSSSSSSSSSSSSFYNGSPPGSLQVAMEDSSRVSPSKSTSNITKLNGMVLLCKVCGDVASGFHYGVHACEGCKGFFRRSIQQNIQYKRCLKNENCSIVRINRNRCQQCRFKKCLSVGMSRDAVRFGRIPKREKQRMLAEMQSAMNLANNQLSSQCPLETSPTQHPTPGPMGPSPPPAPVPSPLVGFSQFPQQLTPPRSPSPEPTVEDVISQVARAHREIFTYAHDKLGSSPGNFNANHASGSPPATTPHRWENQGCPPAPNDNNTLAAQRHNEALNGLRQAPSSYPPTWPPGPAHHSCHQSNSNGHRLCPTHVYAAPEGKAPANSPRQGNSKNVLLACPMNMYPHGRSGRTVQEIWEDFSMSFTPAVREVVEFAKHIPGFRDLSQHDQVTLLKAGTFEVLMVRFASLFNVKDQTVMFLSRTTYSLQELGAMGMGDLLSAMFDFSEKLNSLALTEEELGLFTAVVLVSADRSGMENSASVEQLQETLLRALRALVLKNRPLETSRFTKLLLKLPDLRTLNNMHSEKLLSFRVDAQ
NR2E3 ag-2: human photoreceptor-specific nuclear receptor agonism. Q9Y5X4. CHO-S Gal4-NCOR/VP16-NR2E3 two-hybrid, luciferase. inhibition of corepressor binding, % at 3.98 µM. actives 0.35% (n = 360,000). AID 602229;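 active = inhibition above the mean of all tested compounds plus 3 SD, cut at about 70% in these data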;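 also: higher means lower luciferase signal from less NR2E3 corepressor binding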
Neddyl block: inhibitors of human cullin neddylation; P61081+Q13564; TR-FRET cullin neddylation, biochemical; calls only at 25 µM; actives 0.58% (n = 360,000); AID 651699; in the data active = inhibition above about 36%
PG9 binder: PG9 antibody binding by small molecule; inhibition, % at 6.7 µM; AID 624416; TR-FRET gp120-PG9 antibody binding; actives 0.43% (n = 360,000); in the data active = inhibition above about 8.5%
NR2E3 agonist cf: confirmation of human NR2E3 nuclear receptor agonists; actives 39% (n = 360); activation (reported as inhibition), % at 3.98 µM; shares compounds with NR2E3 ag-1; cell-free NR2E3 corepressor release, TR-FRET, 5 h; in the data active = activation above about 20%
PPARg-NCOR2 ctr: releases PPARgamma from NCOR2 in NR2E3 counter-screen | inhibition, % at 3.98 µM | shares compounds with NR2E3 ag-1 | TR-FRET PPARg-NCOR2 coregulator interaction, biochemical | actives 45% (n = 360) | AID 504787; in the data active = inhibition above about 20%
PG9 binder conf: confirmation of small molecules binding HIV-1 gp120 antibody PG9; inhibition, % at 6.7 µM; shares compounds with PG9 binder; TR-FRET PG9 antibody binding, biochemical; AID 651571; actives 90% (n = 1,500); in the data active = inhibition above about 9%
PGV04 counter: counter-screen for PG9 binders: binding control antibody PGV04 | shares compounds with PG9 binder | TR-FRET PGV04 antibody-gp120 binding, biochemical | inhibition, % at 6.7 µM | actives 95% (n = 1,500); in the data active = inhibition above about 9.5%
PG9 binder DR: small molecules binding HIV-1 gp120 antibody PG9; shares compounds with PG9 binder; TR-FRET PG9 antibody-gp120 binding inhibition; IC50, µM; 95 tested, under 10 active; AID 651848; in the data active = IC50 below about 10 µM
PGV04 binding DR: PGV04 binding, dose response counter-screen; IC50, µM; shares compounds with PG9 binder; actives 20% (n = 95); AID 651937; TR-FRET binding to control antibody PGV04
PG126 DR counter: PG126 binding, dose response counter-screen; shares compounds with PG9 binder; TR-FRET binding to antibody PG126, counterscreen; IC50, µM; actives 20% (n = 95)
NR1D1 mod conf: confirmation of modulators of human Rev-erb alpha DNA binding | Rev-erb alpha FITC-DNA binding, fluorescence polarization, 90 min | activation, % at 25 µM | actives 61% (n = 3,000) | shares compounds with Rev-erbA mod;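 active = activation at or above a set limit, or at least 3 SD above the negative control mean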
RORg DNA counter: counter-screen for Rev-erb alpha modulators: RORgamma DNA binding; shares compounds with Rev-erbA mod; purified RORgamma protein-FITC-DNA binding, fluorescence polarization; IC50, µM; actives 8% (n = 910); AID 1259320;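 active = Compounds whose fitted half-maximal concentration for disrupting protein-DNA binding is below 10 micromolar; the record names Rev-erb in its text, so the target is in doubt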
Of the large screens only hits and unclear results are named; the others gave an inactive call (follow-up assays come after a bar, where shown). Hits are enriched below; roughly 2% of the tested compounds scored in any of these assays. Rule as the data show it, unless noted: active = IC50 below about 9 µM; inactive = the rest.

CCOc1ccccc1NC(=O)CCSc1nc2n[nH]c(C)c2c(=N)n1-c1ccccc1Cl	NR2E3 ag-1 26, Rev-erbA mod 35, PG9 binder 41 | NR2E3 agonist cf 32 | PPARg-NCOR2 ctr 34 | NR1D1 mod conf inactive
O=C(O)CC1(CC(=O)NCc2ccc(C(F)(F)F)cc2)CCCCC1	none
O=C1NC(Cc2ccccc2)c2nc3cc(F)ccc3c(=O)n2-c2ccccc21 (centres undefined)	none (no result: NR2E3 ag-1, NR2E3 ag-2, Neddyl block)
C=CCn1c(SCC(=O)NC(=O)NCc2ccco2)nc2sc(C)c(C)c2c1=O	NR2E3 ag-1 22, Rev-erbA mod 51, PG9 binder 23 | NR2E3 agonist cf inactive | PPARg-NCOR2 ctr inactive | PG9 binder conf 28 | PGV04 counter 41 | NR1D1 mod conf 41
COc1cccc(OCc2nc3ncc(Br)cc3[nH]2)c1	NR2E3 ag-1 20, Rev-erbA mod 26, PG9 binder 51 | NR2E3 agonist cf inactive | PPARg-NCOR2 ctr 26 | PG9 binder conf 52 | PGV04 counter 64 | NR1D1 mod conf 17
Nc1cc(=O)[nH]c(SCc2nc3ccccc3n2Cc2ccccc2)n1	none
COc1ccc(C(=O)Nc2nnc(Cc3ccccc3)s2)c(OC)c1	NR2E3 ag-1 47, Rev-erbA mod 71, PG9 binder 68 | NR2E3 agonist cf inactive | PPARg-NCOR2 ctr inactive | PG9 binder conf 39 | PGV04 counter 32 | PG9 binder DR inactive | PGV04 binding DR inactive | PG126 DR counter inactive | NR1D1 mod conf 53 | RORg DNA counter inactive
CC(=O)Nc1sc2c(c1-c1nc3ccccc3s1)CCN(C(C)=O)C2	none (no result: NR2E3 ag-1, NR2E3 ag-2, Neddyl block, PG9 binder)
CCCNC(=O)C1(C)CCN(Cc2cc(C(F)(F)F)ccc2Cl)C1 (centres undefined)	none (no result: NR2E3 ag-1)
COC(=O)C1=C(C)N=C2SC(C#N)=C(N)N2C1c1cc(OC)c(OC)c(OC)c1 (centres undefined)	none
O=C(O)CSc1nc2ccccc2nc1Cc1ccccc1F	NR2E3 ag-1 54, Rev-erbA mod 22, PG9 binder 10 | NR2E3 agonist cf 34 | PPARg-NCOR2 ctr 36 | PG9 binder conf 16 | PGV04 counter 27 | NR1D1 mod conf inactive
O=C(CSc1ccc2nnc(-c3ccc(F)cc3)n2n1)N1CCCc2ccccc21	none
CCOC(=O)c1sc(NC(=O)c2ccco2)nc1-c1ccccc1	NR2E3 ag-1 20, Rev-erbA mod 46, PG9 binder 10 | NR2E3 agonist cf inactive | PPARg-NCOR2 ctr 25 | PG9 binder conf 30 | PGV04 counter 57 | NR1D1 mod conf 25
Cc1cc(-n2c(SCC(=O)NCCC3=CCCCC3)nc3n[nH]c(C)c3c2=N)ccc1Cl	NR2E3 ag-1 59, Rev-erbA mod 45, PG9 binder 41 | NR2E3 agonist cf inactive | PPARg-NCOR2 ctr inactive | PG9 binder conf 46 | PGV04 counter 58 | NR1D1 mod conf 21
